Results taken from article PMC9037807 (RSC Advances, 2021).

Key:
ovine COX-2 = molecular target: T1, ovine COX-2 (Ovis aries, UniProt P79208); experiment: In vitro cyclooxygenase; assay type: biochemical; settings: for Selectivity index (SI): COX-1 IC50/COX-2 IC50
T1 sequence (P79208 17-603): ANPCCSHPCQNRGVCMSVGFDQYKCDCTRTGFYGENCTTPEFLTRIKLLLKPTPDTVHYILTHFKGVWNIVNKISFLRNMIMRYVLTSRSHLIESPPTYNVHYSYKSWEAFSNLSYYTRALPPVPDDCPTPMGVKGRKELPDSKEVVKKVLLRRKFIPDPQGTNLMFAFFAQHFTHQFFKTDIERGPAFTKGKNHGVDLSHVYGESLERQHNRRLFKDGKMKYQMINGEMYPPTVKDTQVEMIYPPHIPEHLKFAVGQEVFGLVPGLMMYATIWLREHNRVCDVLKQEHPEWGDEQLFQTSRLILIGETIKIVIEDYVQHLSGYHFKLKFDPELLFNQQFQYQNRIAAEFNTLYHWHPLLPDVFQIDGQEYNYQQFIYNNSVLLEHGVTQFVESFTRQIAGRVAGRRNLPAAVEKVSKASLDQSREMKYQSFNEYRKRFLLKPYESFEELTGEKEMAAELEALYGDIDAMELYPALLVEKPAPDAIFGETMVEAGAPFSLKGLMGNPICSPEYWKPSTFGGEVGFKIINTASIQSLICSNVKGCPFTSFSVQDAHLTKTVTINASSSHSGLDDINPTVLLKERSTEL

ovine COX-1 = molecular target: T2, ovine COX-1 (Ovis aries, UniProt P05979); experiment: In vitro cyclooxygenase; assay type: biochemical
T2 sequence (P05979 25-600): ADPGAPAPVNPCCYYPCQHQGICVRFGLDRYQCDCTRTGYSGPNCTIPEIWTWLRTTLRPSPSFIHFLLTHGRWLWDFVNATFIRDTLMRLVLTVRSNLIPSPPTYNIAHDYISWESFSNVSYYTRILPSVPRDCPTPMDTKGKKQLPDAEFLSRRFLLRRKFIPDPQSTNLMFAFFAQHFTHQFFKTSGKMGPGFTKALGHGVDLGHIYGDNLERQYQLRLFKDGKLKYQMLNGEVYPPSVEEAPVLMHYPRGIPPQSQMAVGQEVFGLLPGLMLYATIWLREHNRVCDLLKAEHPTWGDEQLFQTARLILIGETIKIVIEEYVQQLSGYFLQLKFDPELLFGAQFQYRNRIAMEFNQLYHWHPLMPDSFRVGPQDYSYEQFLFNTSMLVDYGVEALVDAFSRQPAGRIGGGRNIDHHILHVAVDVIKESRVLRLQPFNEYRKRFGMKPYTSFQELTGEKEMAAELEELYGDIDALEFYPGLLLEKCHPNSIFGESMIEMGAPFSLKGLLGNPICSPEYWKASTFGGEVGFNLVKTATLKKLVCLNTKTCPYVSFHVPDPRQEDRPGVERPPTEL

[1] = test system: carrageenan-induced rat paw edema; experiment: Carrageenan-induced rat paw edema model; assay type: in vivo; settings: 10 mg kg−1 po, n = 4; for Edema inhibition %, 1 h / Edema thickness ± SEM, 1 h: 1 h after carrageenan injection; for Edema inhibition %, 3 h / Edema thickness ± SEM, 3 h: 3 h after carrageenan injection; for Edema inhibition %, 6 h / Edema thickness ± SEM, 6 h: 6 h after carrageenan injection
Procedure, shortened: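 Rats were dosed orally with test compound (10 mg kg−1) in 5% aqueous DMSO (v/v). […] Thirty minutes after dosing, 0.02 ml of 1% carrageenan was injected sub-plantar. Paw thickness was measured 1, 3 and 6 h after injection, and edema inhibition % was calculated from paw thickness.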

SMILES | IC50 (ovine COX-2) [µM] | Selectivity index (SI) (ovine COX-2) | IC50 (ovine COX-1) [µM] | Edema inhibition %, 1 h [1] [%] | Edema thickness ± SEM, 1 h [1] [mm] | Edema inhibition %, 3 h [1] [%] | Edema thickness ± SEM, 3 h [1] [mm] | Edema inhibition %, 6 h [1] [%] | Edema thickness ± SEM, 6 h [1] [mm]
CS(=O)(=O)c1ccc(-c2nc3ccccc3n2CC(=O)N/N=C/c2ccccc2)cc1 [11a, (E)-N′-Benzylidene-2-(2-(4-(methylsulfonyl)phenyl)-1H-benzo[d]imidazol-1-yl) acetohydrazide] | 0.19 | 52 | 9.87 | 60 | 1.048 ± 0.027 | 64 | 0.812 ± 0.037 | 69 | 0.578 ± 0.049
Cc1ccc2c(c1)nc(-c1ccc(S(C)(=O)=O)cc1)n2CC(=O)N/N=C/c1ccc(F)cc1 [11l, (E)-N′-(4-Fluorobenzylidene)-2-(5-methyl-2-(4-(methylsulfonyl)phenyl)-1H-benzo[d]imidazol-1-yl) acetohydrazide] | 0.34 | 23 | 7.96 | 47 | 1.378 ± 0.009 | 51 | 1.102 ± 0.086 | 55 | 0.860 ± 0.010
COc1ccc(/C=N/NC(=O)Cn2c(-c3ccc(S(C)(=O)=O)cc3)nc3ccccc32)cc1 [11c, (E)-N′-(4-Methoxybenzylidene)-2-(2-(4-(methylsulfonyl)phenyl)-1H-benzo[d]imidazol-1-yl) acetohydrazide] | 0.11 | 103 | 11.3 | 81 | 0.487 ± 0.019 | 92 | 0.181 ± 0.013 | 93 | 0.130 ± 0.010
CS(=O)(=O)c1ccc(-c2nc3ccccc3n2CC(=O)N/N=C/c2ccc(F)cc2)cc1 [11d, (E)-N′-(4-Fluorobenzylidene)-2-(2-(4-(methylsulfonyl)phenyl)-1H-benzo[d]imidazol-1-yl) acetohydrazide] | 0.12 | 85 | 10.2 |  |  | 81 | 0.427 ± 0.017 | 90 | 0.183 ± 0.014
CS(=O)(=O)c1ccc(-c2nc3cc(Cl)ccc3n2CC(=O)N/N=C/c2ccc(Cl)cc2)cc1 [11f, (E)-N′-(4-Chlorobenzylidene)-2-(5-chloro-2-(4-(methylsulfonyl)phenyl)-1H-benzo[d]imidazol-1-yl) acetohydrazide] | 0.13 | 79 | 10.2 | 78 | 0.577 ± 0.020 | 80 | 0.449 ± 0.008 | 90 | 0.191 ± 0.011

Continued, in another order:

IC50 (ovine COX-2) [µM] | Selectivity index (SI) (ovine COX-2) | IC50 (ovine COX-1) [µM] | SMILES | Edema inhibition %, 1 h [1] [%] | Edema thickness ± SEM, 1 h [1] [mm] | Edema inhibition %, 3 h [1] [%] | Edema thickness ± SEM, 3 h [1] [mm] | Edema inhibition %, 6 h [1] [%] | Edema thickness ± SEM, 6 h [1] [mm]
0.28 | 32 | 8.97 | C/C(=N\NC(=O)Cn1c(-c2ccc(S(C)(=O)=O)cc2)nc2ccccc21)c1ccccc1 [12a, (E)-2-(2-(4-(Methylsulfonyl)phenyl)-1H-benzo[d]imidazol-1-yl)-N′-(1-phenylethylidene) acetohydrazide] | 50 | 1.308 ± 0.101 | 54 | 1.017 ± 0.024 | 60 | 0.766 ± 0.006
0.19 | 57 | 10.9 | C/C(=N\NC(=O)Cn1c(-c2ccc(S(C)(=O)=O)cc2)nc2cc(C)ccc21)c1ccc(Cl)cc1 [12f, (E)-N′-(1-(4-Chlorophenyl)ethylidene)-2-(5-methyl-2-(4-(methylsulfonyl)phenyl)-1H-benzo[d]imidazol-1-yl) acetohydrazide] | 60 | 1.038 ± 0.014 | 64 | 0.801 ± 0.013 | 70 | 0.563 ± 0.012
